ChEMBL document CHEMBL1255187, “Structure-based design and synthesis of potent, ethylenediamine-based, mammalian farnesyltransferase inhibitors as anticancer agents” (J Med Chem, 2010)

Tests used:
[1] = species: Homo sapiens; assay: Selectivity ratio of IC50 for human geranylgeranyltransferase-1 to IC50 for human farnesyltransferase
[2] = target: Geranylgeranyl transferase type I (Homo sapiens, UniProt P49354+P53609); assay: Inhibition of human geranylgeranyltransferase-1 assessed as incorporation of [3H]GGPP into H-Ras-CVLL; assay type: protein-complex assay
Procedure, shortened: (§1)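 In vitro radiometric assay measuring transfer of [3H]FPP (FTase) or [3H]GGPP (GGTase-I) onto recombinant H-Ras-CVLS or H-Ras-CVLL, respectively.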

[3] = target: Protein farnesyltransferase (Homo sapiens, UniProt P49354+P49356); assay: Inhibition of human farnesyltransferase assessed as incorporation of [3H]FPP into H-Ras-CVLS; assay type: protein-complex assay; procedure, shortened: as §1
[4] = target: Geranylgeranyl transferase type 1 (Mus musculus, UniProt Q61239+Q8BUY9); assay: Inhibition of Rap1A geranylgeranylation expressed in mouse NIH3T3 cells; assay type: functional, cell-based
Procedure, shortened: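 Oncogenic H-Ras-transformed NIH3T3 cells were treated with a range of inhibitor concentrations. […] Detection used peroxidase-conjugated secondary antibodies and enhanced chemiluminescence. IC50 is the mean of three independent assays ± SD unless stated otherwise.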

Row | Structure (SMILES) | Selectivity ratio [1] | IC50 [2] [µM] | IC50 [3] [nM] | IC50 [4] [µM]
1 | Cn1cnc(S(=O)(=O)N(CCN(Cc2c[nH]cn2)c2ccc(Br)cc2)Cc2ccccc2)c1 | 6 | – | – | –
2 | Cn1cnc(S(=O)(=O)N(CCN(Cc2cncn2C)c2c(F)cc(C#N)cc2F)CC2CCN(c3ncccn3)CC2)c1 | > 34 | > 10 | 290 | –
3 | Cn1cnc(S(=O)(=O)N(Cc2ccccc2)[C@@H]2CC[C@@H](N(Cc3cncn3C)c3ccc(C#N)cc3)C2)c1 (racemic) | 19 | 7.05 | 380 | –
4 | Cn1cnc(S(=O)(=O)N(CCN(Cc2cncn2C)c2ncc(C#N)cn2)CC2CCN(c3ncccn3)CC2)c1 | > 16 | > 10 | 620 | –
5 | Cn1cnc(S(=O)(=O)N(CCN(Cc2cncn2C)c2ccc(C#N)cc2F)CC2CCN(c3ncccn3)CC2)c1 | > 156 | > 10 | 64 | –
6 | Cn1cncc1CN(CCN(Cc1ccccc1)S(=O)(=O)C1CC1)c1ccc(C#N)cc1 | 65 | – | – | –
7 | Cn1cnc(S(=O)(=O)N(CCN(Cc2cncn2C)c2ccc(-c3ccccc3)cc2)Cc2ccccc2)c1 | 0.7 | 5 | 6850 | –
8 | CN(C)c1cccc2c(S(=O)(=O)N(CCN(Cc3cncn3C)c3ccc(C#N)cc3)Cc3ccccc3)cccc12 | – | 10 | 160 | > 10
9 | Cn1cnc(S(=O)(=O)N(CCCN(Cc2cncn2C)c2ccc(C#N)cc2)Cc2ccccc2)c1 | 11 | 4.6 | 420 | –
10 | Cn1cnc(S(=O)(=O)N(CCN(Cc2cncn2C)c2ccc(C#N)cn2)CC2CCN(c3ncccn3)CC2)c1 | > 91 | > 10 | 110 | –
11 | Cn1cnc(S(=O)(=O)N(CCN(Cc2cncn2C)c2ccc(C(N)=O)cc2)Cc2ccccc2)c1 | > 2 | > 10 | 5300 | –
12 | Cn1cnc(S(=O)(=O)N(CCN(Cc2cncn2C)c2c(F)c(F)c(C#N)c(F)c2F)CC2CCN(c3ncccn3)CC2)c1 | 18 | 8.75 | 490 | –
13 | Cn1cnc(S(=O)(=O)N(CCN(Cc2cncn2C)c2ccc(C#N)nc2)CC2CCN(c3ncccn3)CC2)c1 | – | > 10 | 520 | –
14 | Cn1cnc(S(=O)(=O)N(Cc2ccccc2)[C@H]2CCC[C@@H]2N(Cc2cncn2C)c2ccc(C#N)cc2)c1 (racemic) | 20 | 9.15 | 450 | –
15 | Cn1cnc(S(=O)(=O)N(Cc2ccccc2)[C@H]2CC[C@@H](N(Cc3cncn3C)c3ccc(C#N)cc3)C2)c1 (racemic) | > 15 | > 10 | 650 | –
16 | C#CCN(CCN(Cc1cncn1C)c1ccc(C#N)cc1)S(=O)(=O)c1cn(C)cn1 | > 14 | > 10 | 720 | > 10
17 | Cn1cnc(S(=O)(=O)N(CCN(Cc2cncn2C)c2ccc(C#N)c(F)c2)CC2CCN(c3ncccn3)CC2)c1 | 41 | 9.4 | 230 | –
18 | Cn1cnc(S(=O)(=O)N(CCN(Cc2c[nH]cn2)c2ccccc2)Cc2ccccc2)c1 | 1.6 | – | – | –
19 | Cn1cnc(S(=O)(=O)N(CCN(Cc2cncn2C)c2ccc(C(=O)O)cc2)Cc2ccccc2)c1 | – | > 10 | > 10000 | –
20 | Cn1cnc(S(=O)(=O)N(CCN(Cc2cncn2C)c2ccc(C#N)cc2Cl)CC2CCN(c3ncccn3)CC2)c1 | – | > 10 | 550 | –
21 | Cn1cnc(S(=O)(=O)N(Cc2ccccc2)[C@@H]2CCC[C@@H]2N(Cc2cncn2C)c2ccc(C#N)cc2)c1 (racemic) | > 10 | > 10 | 1000 | –
22 | Cn1cnc(S(=O)(=O)N(CCN(Cc2cncn2C)c2ccc(C(=O)OC(C)(C)C)cc2)Cc2ccccc2)c1 | 0.9 | 4.9 | 5400 | –
23 | Cc1c(CN(CCN(Cc2cncn2C)c2ccc(C#N)cc2)S(=O)(=O)c2cn(C)cn2)cnn1C | – | > 10 | 5300 | –
